Laboratory results: PubChem BioAssay AID493235 (Broad Institute, 2011)
Several values for one entry are separate records, joined by “and”; a condition that tells them apart may be missing. Identical values can stand only once. Results filed as inconclusive are left out. Activity calls are given as the source filed them.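 The calls were made as follows: active = fitted dose curve passes 500% activation at or below the top valid tested dose; inconclusive = no clear call, values can overlap the other calls; inactive = the rest, opposite-direction activity included.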

Experiments:
[1] = system: U2OS HRE-luciferase reporter, luminescence; experiment: HIF pathway activators in HRE-luciferase reporter, dose response, cell-based, U2OS, luminescence, dry powder, set 7 (AID 493235)
Summary of the method: (§1)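 Test system – human U2OS osteosarcoma cells stably expressing 3×HRE-driven luciferase reporter · Quantity – 6,000 cells/well · Medium – DMEM without phenol red, with 10% fetal bovine serum · Compound – 8 concentrations, 3-fold steps · Times – cells grown 24 h before dosing, compound exposure 24 h at 37 °C · Detection – luminescence with Steady-Glo luciferase reagent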

[2] = as above; conditions: U2OS HRE-luciferase reporter, luminescence; at 38 µM (top of the series)
Summary of the method: as §1

| Compound | AC500 [1] | activation [2] |
| --- | --- | --- |
| Cc1cccc(Nc2nc(-c3ccccn3)nnc2-c2ccccc2)n1 | 10.7 µM |  |
| c1ccc(-c2csc(Nc3nc(-c4ccccn4)nnc3-c3ccccc3)n2)cc1 | 2.01 µM |  |
| Cc1ccc(NC(=O)c2cc(-c3ccccc3)on2)cn1 |  | -7.72% (inactive) |
| O=C(Nc1ccc2ccccc2n1)c1cc(-c2ccccc2)on1 |  | 12.3% (inactive) |
| Oc1ccc(CN2CCC(Cc3ccccc3)CC2)c2cccnc12 | 20.1 µM |  |
| O=C(NCCCn1ccnc1)c1cc(-c2ccccc2)on1 | 5.75 µM |  |
| c1ccc(-c2nnc(Nc3nc(-c4ccccn4)nnc3-c3ccccc3)s2)cc1 | 2.99 µM |  |
| c1ccc(-c2ccc(CNc3nc(-c4ccccn4)nnc3-c3ccccc3)cc2)cc1 | 0.71 µM |  |
| C[C@@H](Nc1nc(-c2ccccn2)nnc1-c1ccccc1)c1ccccc1 | 3.92 µM |  |
| c1ccc(-c2nnc(-c3ccccn3)nc2N2CCN(c3ccncc3)CC2)cc1 | 9.6 µM |  |
| c1ccc(-c2cccc(CNc3nc(-c4ccccn4)nnc3-c3ccccc3)c2)cc1 | 3.39 µM |  |
| O=C(NCCN1CCOCC1)c1cc(-c2ccccc2)on1 | 14.2 µM |  |
| Cc1cccc(CNC(=O)c2cc(-c3ccccc3)on2)c1 |  | 1.59% (inactive) |
| CN1CCN(C(=O)c2cc(-c3ccccc3)on2)CC1 |  | 2.48% (inactive) |
| c1ccc(-c2nnc(-c3ccccn3)nc2NCCc2ccccn2)cc1 | 10.3 µM |  |
| Cc1ccc(CNc2nc(-c3ccccn3)nnc2-c2ccccc2)cc1C | 1.31 µM |  |
| c1ccc(-c2nnc(-c3ccccn3)nc2Nc2cnc3ccccc3n2)cc1 | 6.2 µM |  |
| c1ccc(-c2nnc(-c3ccccn3)nc2NCC2CCOCC2)cc1 | 14.2 µM |  |
| CC(C)(C)CCNC(=O)c1cc(-c2ccccc2)on1 | 35.8 µM |  |
| CC(C)(C)c1ccc(CNc2nc(-c3ccccn3)nnc2-c2ccccc2)cc1 | 1.33 µM |  |
| Cc1ccc(Nc2nc(-c3ccccn3)nnc2-c2ccccc2)cn1 | 11.2 µM |  |
| Oc1ccc(CN2CCc3ccccc3C2)c2cccnc12 | 3.21 µM | 263% (inactive) |
| CC1CN(Cc2ccc(O)c3ncccc23)CC(C)O1 (stereo unspecified) |  | 95.7% (inactive) |
| O=C(Nc1nnc(-c2ccccc2)s1)c1cc(-c2ccccc2)on1 |  | -7.41% (inactive) |
| CN(C)c1nc(-c2ccccn2)nnc1-c1ccccc1 | 14.2 µM |  |
| Cn1c(-c2ccccc2)cnc1Nc1nc(-c2ccccn2)nnc1-c1ccccc1 | 9.16 µM |  |
| CC(Nc1nc(-c2ccccn2)nnc1-c1ccccc1)c1ccccc1 (stereo unspecified) | 2.97 µM |  |

| Compound | AC500 [1] | activation [2] |
| --- | --- | --- |
| O=C(Nc1ncc(-c2ccccc2)o1)c1cc(-c2ccccc2)on1 |  | 14.8% (inactive) |
| c1ccc(-c2nnc(-c3ccccn3)nc2Nc2nc3ccccc3s2)cc1 | 5.89 µM |  |
| c1ccc(-c2nnc(-c3ccccn3)nc2NCC2CC2)cc1 | 8.75 µM |  |
| O=C(c1cc(-c2ccccc2)on1)N1CCC(N2CCCC2)CC1 |  | 5.02% (inactive) |
| c1ccc(-c2nnc(-c3ccccn3)nc2NCCN2CCOCC2)cc1 | 9.37 µM |  |
| O=C(NCC1CC1)c1cc(-c2ccccc2)on1 | 10 µM |  |
| O=C(Nc1nc(-c2ccccc2)cs1)c1cc(-c2ccccc2)on1 |  | -17.1% (inactive) |
| OCCCNc1nc(-c2ccccn2)nnc1-c1ccccc1 | 16.8 µM |  |
| c1ccc(-c2nnc(-c3ccccn3)nc2N2CCC(C3CCCCC3)C2)cc1 (stereo unspecified) | 4.37 µM |  |
| O=C(Nc1cn2ccccc2n1)c1cc(-c2ccccc2)on1 |  | 31.3% (inactive) |
| c1ccc(-c2nnc(-c3ccccn3)nc2NCc2cccnc2)cc1 | 15.3 µM |  |
| O=C(NCCCCO)c1cc(-c2ccccc2)on1 | 2.82 µM |  |
| c1ccc(-c2nnc(-c3ccccn3)nc2NCc2ccccn2)cc1 | 20.5 µM |  |
| COc1ccccc1N1CCN(Cc2ccc(O)c3ncccc23)CC1 | 26.5 µM |  |
| CN(C)CCNC(=O)c1cc(-c2ccccc2)on1 |  | 29.6% (inactive) |
| Cc1cccc(CNc2nc(-c3ccccn3)nnc2-c2ccccc2)c1 | 4.08 µM |  |
| C=CCNc1nc(-c2ccccn2)nnc1-c1ccccc1 | 9.45 µM |  |
| C[C@@H](Nc1nc(-c2ccccn2)nnc1-c1ccccc1)C1CCCCC1 | 4.02 µM |  |
| O=C(Nc1cnc2ccccc2c1)c1cc(-c2ccccc2)on1 |  | 28.8% (inactive) |
| Cc1cccc(NC(=O)c2cc(-c3ccccc3)on2)n1 |  | 29.2% (inactive) |
| O=C(NCCCN1CCOCC1)c1cc(-c2ccccc2)on1 | 11.3 µM |  |
| CCCCNC(=O)c1cc(-c2ccccc2)on1 | 9.47 µM |  |
| CC(C)(C)OC(=O)N1CCN(Cc2ccc(O)c3ncccc23)CC1 |  | 271% (inactive) |
| c1ccc(CNc2nc(-c3ccccn3)nnc2-c2ccccc2)cc1 | 5.52 µM |  |
| O=C(c1cc(-c2ccccc2)on1)N1CCN(c2ccncc2)CC1 |  | -14.8% (inactive) |
| c1ccc(-c2nnc(-c3ccccn3)nc2N2CCC(N3CCOCC3)CC2)cc1 | 4.84 µM |  |
| Cn1c(NC(=O)c2cc(-c3ccccc3)on2)nc2ccccc21 |  | -0.753% (inactive) |

| Compound | AC500 [1] | activation [2] |
| --- | --- | --- |
| N#CC1(c2ccccc2)CCN(Cc2ccc(O)c3ncccc23)CC1 |  | 368% (inactive) |
| O=C(NCc1ccccc1)c1cc(-c2ccccc2)on1 |  | 50.8% (inactive) |
| Cc1ccccc1CNC(=O)c1cc(-c2ccccc2)on1 |  | 22.9% (inactive) |
| Clc1cccc(CNc2nc(-c3ccccn3)nnc2-c2ccccc2)c1 | 1.84 µM |  |
| O=C(c1cc(-c2ccccc2)on1)N1CCC(N2CCOCC2)CC1 |  | 8.48% (inactive) |
| COc1cccc(CNc2nc(-c3ccccn3)nnc2-c2ccccc2)c1 | 2.07 µM |  |
| Cc1ccccc1CNc1nc(-c2ccccn2)nnc1-c1ccccc1 | 2.82 µM |  |
| C[C@H](Nc1nc(-c2ccccn2)nnc1-c1ccccc1)C1CCCCC1 | 2.99 µM |  |
| CN1CCN(c2nc(-c3ccccn3)nnc2-c2ccccc2)CC1 | 12.1 µM |  |
| O=C(NC1CCc2ccccc2C1)c1cc(-c2ccccc2)on1 (stereo unspecified) |  | 5.28% (inactive) |
| Cc1ccc(CNc2nc(-c3ccccn3)nnc2-c2ccccc2)cc1 | 4.35 µM |  |
| O=C(Nc1nc2ccccc2s1)c1cc(-c2ccccc2)on1 |  | 4.65% (inactive) |
| OCC1CCN(Cc2ccc(O)c3ncccc23)CC1 |  | 480% (inactive) |
| COc1ccc(CNc2nc(-c3ccccn3)nnc2-c2ccccc2)cc1 | 2.59 µM |  |
| OCC1CCN(c2nc(-c3ccccn3)nnc2-c2ccccc2)CC1 | 21.7 µM |  |
| Oc1ccc(CN2CCC3CCCCC3C2)c2cccnc12 (stereo unspecified) | 11.1 µM |  |
| O=C(Nc1ncc2ccccc2n1)c1cc(-c2ccccc2)on1 |  | 104% (inactive) |
| O=C(NCCCO)c1cc(-c2ccccc2)on1 |  | 400% (inactive) |
| c1ccc(-c2nnc(-c3ccccn3)nc2N2CCC(c3ccccc3)C2)cc1 (stereo unspecified) | 1.72 µM |  |
| CC(C)(C)CCNc1nc(-c2ccccn2)nnc1-c1ccccc1 | 2.2 µM and 1.47 µM |  |
| Oc1ccc(CNC2Cc3ccccc3C2)c2cccnc12 | 28.6 µM |  |
| c1ccc(-c2cnc(Nc3nc(-c4ccccn4)nnc3-c3ccccc3)s2)cc1 | 6.49 µM |  |
| c1ccc(-c2nnc(-c3ccccn3)nc2NCC2CCCCC2)cc1 | 2.17 µM |  |
| Cn1c(-c2ccccc2)cnc1NC(=O)c1cc(-c2ccccc2)on1 |  | 9.12% (inactive) |
| c1ccc(CCNc2nc(-c3ccccn3)nnc2-c2ccccc2)cc1 | 2.81 µM |  |
| c1ccc(-c2nnc(-c3ccccn3)nc2NCCCN2CCOCC2)cc1 | 10.2 µM |  |
